Test results: ChEMBL document CHEMBL4138067, “Design, synthesis and cytotoxicity of bengamide analogues and their epimers” (Medchemcomm, 2017)

Columns and labels:
Assay type in all cases: functional
[1] = system: HL-60; assay: Cytotoxicity in human HL60 cells assessed as reduction in cell growth incubated for 72 hrs by neutral red staining based colorimetry; details: HL-60, 72 h
Procedure, shortened: (§1)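 Cells grown in D-MEM with 10% fetal calf serum, 2 mM L-glutamine, penicillin G, streptomycin and gentamicin, seeded at 3 × 10^3 cells per mL. Compound stocks in DMSO/H2O (1/9). Exposure 72 h at 37 °C in air/CO2 (95:5). Living cells stained with neutral red, optical density read at 540 nm. Run in triplicate. IC50 taken as concentration inhibiting growth to 50% of untreated control.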

[2] = system: MCF7; assay: Cytotoxicity in human MCF7 cells assessed as reduction in cell growth incubated for 72 hrs by neutral red staining based colorimetry; details: MCF7, 72 h; procedure, shortened: as §1
[3] = system: Lu1; assay: Cytotoxicity in human Lu1 cells assessed as reduction in cell growth incubated for 72 hrs by neutral red staining based colorimetry; details: Lu1, 72 h; procedure, shortened: as §1
[4] = system: HeLa; assay: Cytotoxicity in human HeLa cells assessed as reduction in cell growth incubated for 72 hrs by neutral red staining based colorimetry; procedure, shortened: as §1
[5] = system: HepG2; assay: Cytotoxicity in human HepG2 cells assessed as reduction in cell growth incubated for 72 hrs by neutral red staining based colorimetry; details: HepG2, 72 h; procedure, shortened: as §1
[6] = system: KB; assay: Cytotoxicity in human KB cells assessed as reduction in cell growth incubated for 72 hrs by neutral red staining based colorimetry; procedure, shortened: as §1

SMILES	IC50 [1]	IC50 [2]	IC50 [3]	IC50 [4]	IC50 [5]	IC50 [6]
CO[C@@H](C(=O)N[C@H]1CC[C@@H](O)CNC1=O)[C@H](O)[C@@H](O)[C@H](O)/C=C/C(C)(C)C	> 150 µM	23.4 µM	23.4 µM	> 150 µM	> 150 µM	62.6 µM
CO[C@@H](C(=O)N[C@@H]1CCCCNC1=O)[C@H](O)[C@@H](O)[C@H](O)/C=C/C(C)(C)C	5.3 µM	0.2 µM	0.5 µM	2.1 µM	1.1 µM	1.1 µM
CO[C@@H](C(=O)N[C@@H]1CC[C@@H](O)CNC1=O)[C@H](O)[C@@H](O)[C@H](O)/C=C/C(C)(C)C	12.1 µM	165 µM	17.2 µM	15.4 µM	21.3 µM	5.1 µM
CO[C@@H](C(=O)N[C@H]1CCCCNC1=O)[C@H](O)[C@@H](O)[C@H](O)/C=C/C(C)(C)C	83.3 µM	1.3 µM	4.3 µM	60.7 µM	21.1 µM	21 µM
CO[C@@H](C(=O)N[C@@H]1CC[C@H](O)CNC1=O)[C@H](O)[C@@H](O)[C@H](O)/C=C/C(C)(C)C	> 150 µM	80.4 µM	36.3 µM	> 150 µM	138 µM	23.7 µM
CO[C@@H](C(=O)N[C@@H]1CCCCNC1=O)[C@@H]1OC(C)(C)O[C@H](/C=C/C(C)(C)C)[C@@H]1O	> 150 µM	> 150 µM	> 150 µM	> 150 µM	> 150 µM	> 150 µM
CO[C@@H](C(=O)N[C@H]1CC[C@H](O)CNC1=O)[C@H](O)[C@@H](O)[C@H](O)/C=C/C(C)(C)C	> 150 µM	144 µM	10 µM	> 150 µM	103 µM	19.8 µM
CO[C@@H](C(=O)N[C@H]1CCCCNC1=O)[C@@H]1OC(C)(C)O[C@H](/C=C/C(C)(C)C)[C@@H]1O	> 150 µM	> 150 µM	> 150 µM	> 150 µM	> 150 µM	> 150 µM
Cc1c2ccncc2c(C)c2c1[nH]c1ccccc12 [ELLIPTECINE]	2 µM	2.4 µM	1.6 µM	1.6 µM		1.2 µM
